# Test results reported in ChEMBL document CHEMBL1649446, “Comparative antipneumococcal activities of sulopenem and other drugs” (2009).
# Experiments:
# Format in all cases: functional
# Streptococcus pneumoniae [1] = assay: Antimicrobial activity against penicillin-susceptible Streptococcus pneumoniae by agar dilution method
# Streptococcus pneumoniae [2] = assay: Antimicrobial activity against penicillin-intermediate Streptococcus pneumoniae by agar dilution method
# Streptococcus pneumoniae [3] = assay: Antimicrobial activity against penicillin-resistant Streptococcus pneumoniae by agar dilution method
# Summary of the method: (§1)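 Agar dilution MIC on Mueller-Hinton agar with 5% sheep blood, inocula 10^4 CFU/spot; amoxicillin-clavulanate combined 1:2; S. pneumoniae ATCC 49619 quality control each run.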
# Streptococcus pneumoniae [4] = assay: Antimicrobial activity against Streptococcus pneumoniae 19A by agar dilution method; summary of the method: as §1
# Streptococcus pneumoniae [5] = assay: Antimicrobial activity against Streptococcus pneumoniae 1 by time-kill analysis
# Summary of the method: (§2)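 Time-kill in cation-adjusted Mueller-Hinton broth with 5% lysed horse blood; inocula 5 × 105 to 5 × 10^6 CFU/ml; drugs at MIC, 2× and 4× MIC; 35°C shaking water bath; viable counts at 0, 3, 6, 12 and 24 h. Bactericidal if ≥3 log10 CFU/ml (99.9%) reduction from original inoculum; 90% and 99% killing also scored.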
# Streptococcus pneumoniae [6] = assay: Antimicrobial activity against Streptococcus pneumoniae 2 by time-kill analysis
# Summary of the method: as §2, with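 “12,” for “12 and”, “=” for “if”, “drop” for “reduction”, “90%/99%/99.9%” for “90% and 99%”, “scored per strain.” for “also scored.”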
# Streptococcus pneumoniae [7] = assay: Antimicrobial activity against Streptococcus pneumoniae 3 by time-kill analysis
# Summary of the method: as §2, with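 “12,” for “12 and”, “=” for “if”, “drop” for “reduction”, “90%/99%/99.9%” for “90% and 99%”, “scored per strain.” for “also scored.”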
# Streptococcus pneumoniae [8] = assay: Antimicrobial activity against Streptococcus pneumoniae 4 by time-kill analysis
# Summary of the method: as §2, with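 “12,” for “12 and”, “=” for “if”, “drop” for “reduction”, “90%/99%/99.9%” for “90% and 99%”, “scored per strain.” for “also scored.”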
# Streptococcus pneumoniae [9] = assay: Antimicrobial activity against Streptococcus pneumoniae 5 by time-kill analysis; summary of the method: as §2
# Streptococcus pneumoniae [10] = assay: Antimicrobial activity against Streptococcus pneumoniae 6 by time-kill analysis
# Summary of the method: as §2, with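 “12,” for “12 and”, “=” for “if”, “drop” for “reduction”, “90%/99%/99.9%” for “90% and 99%”, “scored per strain.” for “also scored.”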
# Streptococcus pneumoniae [11] = assay: Antimicrobial activity against Streptococcus pneumoniae 7 by time-kill analysis
# Summary of the method: as §2, with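 “12,” for “12 and”, “=” for “if”, “drop” for “reduction”, “90%/99%/99.9%” for “90% and 99%”, “scored per strain.” for “also scored.”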
# Streptococcus pneumoniae [12] = assay: Antimicrobial activity against Streptococcus pneumoniae 8 by time-kill analysis
# Summary of the method: as §2, with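 “12,” for “12 and”, “=” for “if”, “drop” for “reduction”, “90%/99%/99.9%” for “90% and 99%”, “scored per strain.” for “also scored.”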
# Streptococcus pneumoniae [13] = assay: Antimicrobial activity against Streptococcus pneumoniae 9 by time-kill analysis; summary of the method: as §2
# Streptococcus pneumoniae [14] = assay: Antimicrobial activity against Streptococcus pneumoniae 10 by time-kill analysis
# Summary of the method: as §2, with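 “12,” for “12 and”, “=” for “if”, “drop” for “reduction”, “90%/99%/99.9%” for “90% and 99%”, “scored per strain.” for “also scored.”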
# Streptococcus pneumoniae [15] = assay: Antimicrobial activity against Streptococcus pneumoniae 11 by time-kill analysis
# Summary of the method: as §2, with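 “12,” for “12 and”, “=” for “if”, “drop” for “reduction”, “90%/99%/99.9%” for “90% and 99%”, “scored per strain.” for “also scored.”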
# Streptococcus pneumoniae [16] = assay: Antimicrobial activity against Streptococcus pneumoniae 12 by time-kill analysis
# Summary of the method: as §2, with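 “12,” for “12 and”, “=” for “if”, “drop” for “reduction”, “90%/99%/99.9%” for “90% and 99%”, “scored per strain.” for “also scored.”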
# Streptococcus pneumoniae [17] = assay: Antimicrobial activity against Streptococcus pneumoniae isolate 24 by agar dilution method
# Streptococcus pneumoniae [18] = assay: Antimicrobial activity against Streptococcus pneumoniae isolate 33 by agar dilution method; summary of the method: as §1
# Streptococcus pneumoniae [19] = assay: Antimicrobial activity against Streptococcus pneumoniae isolate 37 by agar dilution method; summary of the method: as §1
# Streptococcus pneumoniae [20] = assay: Antimicrobial activity against Streptococcus pneumoniae isolate 1055 by agar dilution method
# Streptococcus pneumoniae [21] = assay: Antimicrobial activity against Streptococcus pneumoniae isolate 1146 by agar dilution method; summary of the method: as §1
# Streptococcus pneumoniae [22] = assay: Antimicrobial activity against Streptococcus pneumoniae isolate 1147 by agar dilution method; summary of the method: as §1
# Streptococcus pneumoniae [23] = assay: Antimicrobial activity against Streptococcus pneumoniae isolate 1384 by agar dilution method; summary of the method: as §1
# Streptococcus pneumoniae [24] = assay: Antimicrobial activity against Streptococcus pneumoniae isolate 1394 by agar dilution method
# Streptococcus pneumoniae [25] = assay: Antimicrobial activity against Streptococcus pneumoniae isolate 1397 by agar dilution method; summary of the method: as §1
# Streptococcus pneumoniae [26] = assay: Antimicrobial activity against Streptococcus pneumoniae isolate 1424 by agar dilution method; summary of the method: as §1
# Streptococcus pneumoniae [27] = assay: Antimicrobial activity against Streptococcus pneumoniae isolate 1564 by agar dilution method
# Streptococcus pneumoniae [28] = assay: Antimicrobial activity against Streptococcus pneumoniae isolate 2617 by agar dilution method; summary of the method: as §1
# Streptococcus pneumoniae [29] = assay: Antimicrobial activity against Streptococcus pneumoniae isolate 2686 by agar dilution method; summary of the method: as §1
# Streptococcus pneumoniae [30] = assay: Antimicrobial activity against Streptococcus pneumoniae isolate 2688 by agar dilution method; summary of the method: as §1
# Streptococcus pneumoniae [31] = assay: Antimicrobial activity against Streptococcus pneumoniae isolate 2874 by agar dilution method; summary of the method: as §1
# Streptococcus pneumoniae [32] = assay: Antimicrobial activity against Streptococcus pneumoniae isolate 2880 by agar dilution method; summary of the method: as §1
# Streptococcus pneumoniae [33] = assay: Antimicrobial activity against Streptococcus pneumoniae isolate 3260 by agar dilution method
# Streptococcus pneumoniae [34] = assay: Antimicrobial activity against Streptococcus pneumoniae isolate 3263 by agar dilution method
# Streptococcus pneumoniae [35] = assay: Antimicrobial activity against Streptococcus pneumoniae isolate 3275 by agar dilution method; summary of the method: as §1
# Streptococcus pneumoniae [36] = assay: Antimicrobial activity against Streptococcus pneumoniae isolate 3282 by agar dilution method
# Streptococcus pneumoniae [37] = assay: Antimicrobial activity against Streptococcus pneumoniae isolate 3346 by agar dilution method
# Streptococcus pneumoniae [38] = assay: Antimicrobial activity against Streptococcus pneumoniae isolate 3374 by agar dilution method; summary of the method: as §1
# Streptococcus pneumoniae [39] = assay: Antimicrobial activity against Streptococcus pneumoniae isolate 3412 by agar dilution method; summary of the method: as §1
# Streptococcus pneumoniae [40] = assay: Antimicrobial activity against Streptococcus pneumoniae isolate 3455 by agar dilution method
# Streptococcus pneumoniae [41] = assay: Antimicrobial activity against Streptococcus pneumoniae isolate 3458 by agar dilution method
# Streptococcus pneumoniae [42] = assay: Antimicrobial activity against Streptococcus pneumoniae isolate 3481 by agar dilution method; summary of the method: as §1
# Streptococcus pneumoniae [43] = assay: Antimicrobial activity against Streptococcus pneumoniae isolate 3587 by agar dilution method
# Streptococcus pneumoniae [44] = assay: Antimicrobial activity against Streptococcus pneumoniae isolate 3681 by agar dilution method; summary of the method: as §1
# Streptococcus pneumoniae [45] = assay: Antimicrobial activity against Streptococcus pneumoniae isolate 3791 by agar dilution method; summary of the method: as §1
# Streptococcus pneumoniae [46] = assay: Antimicrobial activity against Streptococcus pneumoniae isolate 4747 by agar dilution method; summary of the method: as §1
# Streptococcus pneumoniae [47] = assay: Antimicrobial activity against Streptococcus pneumoniae isolate 4755 by agar dilution method; summary of the method: as §1
smiles,measurement,setting,value
CC[C@H]1OC(=O)[C@H](C)[C@@H](O[C@H]2C[C@@](C)(OC)[C@@H](O)[C@H](C)O2)[C@H](C)[C@@H](O[C@@H]2O[C@H](C)C[C@H](N(C)C)[C@H]2O)[C@](C)(O)C[C@@H](C)CN(C)[C@H](C)[C@@H](O)[C@]1(C)O [AZITHROMYCIN],MIC50,Streptococcus pneumoniae [1],2 µg/mL
same,MIC90,Streptococcus pneumoniae [1],> 64 µg/mL
same,MIC50,Streptococcus pneumoniae [2],2 µg/mL
same,MIC90,Streptococcus pneumoniae [2],> 64 µg/mL
same,MIC50,Streptococcus pneumoniae [3],0.125 µg/mL
same,MIC50,Streptococcus pneumoniae [4],> 64 µg/mL
same,MIC90,Streptococcus pneumoniae [4],> 64 µg/mL
same,MIC,Streptococcus pneumoniae [5],> 64 µg/mL
same,MIC,Streptococcus pneumoniae [6],0.06 µg/mL
same,MIC,Streptococcus pneumoniae [7],4 µg/mL
same,MIC,Streptococcus pneumoniae [8],0.06 µg/mL
same,MIC,Streptococcus pneumoniae [9],> 64 µg/mL
same,MIC,Streptococcus pneumoniae [10],0.06 µg/mL
same,MIC,Streptococcus pneumoniae [11],> 64 µg/mL
same,MIC,Streptococcus pneumoniae [12],4 µg/mL
same,MIC,Streptococcus pneumoniae [13],0.06 µg/mL
same,MIC,Streptococcus pneumoniae [14],0.03 µg/mL
same,MIC,Streptococcus pneumoniae [15],> 64 µg/mL
same,MIC,Streptococcus pneumoniae [16],0.12 µg/mL
same,MIC,Streptococcus pneumoniae [17],> 64 µg/mL
same,MIC,Streptococcus pneumoniae [18],0.125 µg/mL
same,MIC,Streptococcus pneumoniae [19],> 64 µg/mL
same,MIC,Streptococcus pneumoniae [20],> 64 µg/mL
same,MIC,Streptococcus pneumoniae [21],2 µg/mL
same,MIC,Streptococcus pneumoniae [22],2 µg/mL
same,MIC,Streptococcus pneumoniae [23],> 64 µg/mL
same,MIC,Streptococcus pneumoniae [24],> 64 µg/mL
same,MIC,Streptococcus pneumoniae [25],> 64 µg/mL
same,MIC,Streptococcus pneumoniae [26],> 64 µg/mL
same,MIC,Streptococcus pneumoniae [27],> 64 µg/mL
same,MIC,Streptococcus pneumoniae [28],0.125 µg/mL
same,MIC,Streptococcus pneumoniae [29],> 64 µg/mL
same,MIC,Streptococcus pneumoniae [30],> 64 µg/mL
same,MIC,Streptococcus pneumoniae [31],> 64 µg/mL
same,MIC,Streptococcus pneumoniae [32],> 64 µg/mL
same,MIC,Streptococcus pneumoniae [33],> 64 µg/mL
same,MIC,Streptococcus pneumoniae [34],> 64 µg/mL
same,MIC,Streptococcus pneumoniae [35],> 64 µg/mL
same,MIC,Streptococcus pneumoniae [36],> 64 µg/mL
same,MIC,Streptococcus pneumoniae [37],> 64 µg/mL
same,MIC,Streptococcus pneumoniae [38],> 64 µg/mL
same,MIC,Streptococcus pneumoniae [39],> 64 µg/mL
same,MIC,Streptococcus pneumoniae [40],> 64 µg/mL
same,MIC,Streptococcus pneumoniae [41],> 64 µg/mL
same,MIC,Streptococcus pneumoniae [42],> 64 µg/mL
same,MIC,Streptococcus pneumoniae [43],> 64 µg/mL
same,MIC,Streptococcus pneumoniae [44],0.125 µg/mL
same,MIC,Streptococcus pneumoniae [45],> 64 µg/mL
same,MIC,Streptococcus pneumoniae [46],> 64 µg/mL
same,MIC,Streptococcus pneumoniae [47],> 64 µg/mL
C=CC1=C(C(=O)O)N2C(=O)[C@@H](NC(=O)/C(=N\O)c3csc(N)n3)[C@H]2SC1 [CEFDINIR],MIC50,Streptococcus pneumoniae [1],0.06 µg/mL
same,MIC90,Streptococcus pneumoniae [1],0.125 µg/mL
same,MIC50,Streptococcus pneumoniae [2],0.5 µg/mL
same,MIC90,Streptococcus pneumoniae [2],4 µg/mL
same,MIC50,Streptococcus pneumoniae [3],8 µg/mL
same,MIC90,Streptococcus pneumoniae [3],8 µg/mL
same,MIC,Streptococcus pneumoniae [5],0.12 µg/mL
same,MIC,Streptococcus pneumoniae [6],0.06 µg/mL
same,MIC,Streptococcus pneumoniae [7],0.5 µg/mL
same,MIC,Streptococcus pneumoniae [8],16 µg/mL
same,MIC,Streptococcus pneumoniae [9],8 µg/mL
same,MIC,Streptococcus pneumoniae [10],1 µg/mL
same,MIC,Streptococcus pneumoniae [11],4 µg/mL
same,MIC,Streptococcus pneumoniae [12],16 µg/mL
same,MIC,Streptococcus pneumoniae [13],1 µg/mL
same,MIC,Streptococcus pneumoniae [14],0.25 µg/mL
same,MIC,Streptococcus pneumoniae [15],4 µg/mL
same,MIC,Streptococcus pneumoniae [16],4 µg/mL
same,MIC,Streptococcus pneumoniae [17],4 µg/mL
same,MIC,Streptococcus pneumoniae [18],8 µg/mL
same,MIC,Streptococcus pneumoniae [19],4 µg/mL
same,MIC,Streptococcus pneumoniae [20],8 µg/mL
same,MIC,Streptococcus pneumoniae [21],8 µg/mL
same,MIC,Streptococcus pneumoniae [22],8 µg/mL
same,MIC,Streptococcus pneumoniae [23],8 µg/mL
same,MIC,Streptococcus pneumoniae [24],8 µg/mL
same,MIC,Streptococcus pneumoniae [25],4 µg/mL
same,MIC,Streptococcus pneumoniae [26],8 µg/mL
same,MIC,Streptococcus pneumoniae [27],32 µg/mL
same,MIC,Streptococcus pneumoniae [28],4 µg/mL
same,MIC,Streptococcus pneumoniae [29],8 µg/mL
same,MIC,Streptococcus pneumoniae [30],16 µg/mL
same,MIC,Streptococcus pneumoniae [31],8 µg/mL
same,MIC,Streptococcus pneumoniae [32],4 µg/mL
same,MIC,Streptococcus pneumoniae [33],8 µg/mL
same,MIC,Streptococcus pneumoniae [34],8 µg/mL
same,MIC,Streptococcus pneumoniae [35],2 µg/mL
same,MIC,Streptococcus pneumoniae [36],8 µg/mL
same,MIC,Streptococcus pneumoniae [37],8 µg/mL
same,MIC,Streptococcus pneumoniae [38],4 µg/mL
same,MIC,Streptococcus pneumoniae [39],4 µg/mL
same,MIC,Streptococcus pneumoniae [40],8 µg/mL
same,MIC,Streptococcus pneumoniae [41],8 µg/mL
same,MIC,Streptococcus pneumoniae [42],4 µg/mL
same,MIC,Streptococcus pneumoniae [43],8 µg/mL
same,MIC,Streptococcus pneumoniae [44],8 µg/mL
same,MIC,Streptococcus pneumoniae [45],8 µg/mL
same,MIC,Streptococcus pneumoniae [46],4 µg/mL
same,MIC,Streptococcus pneumoniae [47],4 µg/mL
